# Test results reported in ChEMBL document CHEMBL4325919, “3,5-Disubstituted-indole-7-carboxamides as IKKβ Inhibitors: Optimization of Oral Activity via the C3 Substituent” (ACS Med Chem Lett, 2018).
# Legend:
# [1] = biological target: T1, Inhibitor of nuclear factor kappa-B kinase subunit beta (Homo sapiens, UniProt O14920); assay: Inhibition of recombinant human C-terminal GST-tagged IKKbeta (1 to 737 residues) expressed in baculovirus expression system using GST-IkBalpha substrate measured after 30 mins by TR-FRET assay
# T1 sequence (O14920 whole entry): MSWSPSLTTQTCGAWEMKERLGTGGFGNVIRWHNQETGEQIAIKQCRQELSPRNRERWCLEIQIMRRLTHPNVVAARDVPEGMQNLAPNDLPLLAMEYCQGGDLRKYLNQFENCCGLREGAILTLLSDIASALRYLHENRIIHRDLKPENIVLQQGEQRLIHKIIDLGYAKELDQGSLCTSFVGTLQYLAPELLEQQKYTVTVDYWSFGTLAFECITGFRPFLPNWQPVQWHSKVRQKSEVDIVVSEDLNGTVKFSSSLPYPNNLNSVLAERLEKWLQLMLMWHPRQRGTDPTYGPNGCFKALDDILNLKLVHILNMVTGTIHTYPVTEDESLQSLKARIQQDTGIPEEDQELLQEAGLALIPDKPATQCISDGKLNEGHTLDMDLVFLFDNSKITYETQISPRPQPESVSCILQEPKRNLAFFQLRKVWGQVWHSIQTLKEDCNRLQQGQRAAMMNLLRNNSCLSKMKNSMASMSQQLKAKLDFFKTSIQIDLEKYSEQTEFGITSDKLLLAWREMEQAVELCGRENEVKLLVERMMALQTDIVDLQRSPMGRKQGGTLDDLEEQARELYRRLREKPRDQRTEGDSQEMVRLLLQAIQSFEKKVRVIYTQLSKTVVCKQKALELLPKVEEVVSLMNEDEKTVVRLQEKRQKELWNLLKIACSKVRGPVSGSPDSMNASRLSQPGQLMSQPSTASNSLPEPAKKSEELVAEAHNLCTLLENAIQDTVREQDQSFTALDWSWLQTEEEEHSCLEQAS
# Method in brief: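 IKK pIC50 values are the mean of more than 2 determinations unless noted otherwise. Compounds were tested as racemic mixtures.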
# [2] = Permeability of the compound by PAMPA; type: ADME; conditions: read-out: permeability
# [3] = AUC in Beagle dog at 2.03 mg/kg, po; type: ADME, organism-based, Canis lupus familiaris; conditions: in vivo
# Method in brief: (§1)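 Male Beagle dogs, n=3. Vehicles were 5% DMSO with 20% Cavitron for i.v. dosing at 1.11 mg/kg and 5% DMSO with 6% Cavitron for oral dosing at 2.03 mg/kg. Derived values were plasma clearance, steady-state volume of distribution, half-life and oral bioavailability.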
# Canis familiaris = assay: Anti-inflammatory activity in inhaled LPS-induced Beagle dog lung neutrophilia model assessed as inhibition of LPS-induced increase in neutrophils in bronchoalveolar lavage administered orally 30 mins prior to LPS instillation and measured after […] by diff quick staining based hemocytometric method; type: functional; conditions: Canis lupus familiaris, po
# [4] = Half life in Sprague-Dawley rat at 2 mg/kg, po or 1 mg/kg, iv; type: ADME, organism-based; conditions: in vivo
# Method in brief: (§2)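 Male Sprague Dawley rats, n=2 (n=3 for one compound). The i.v. leg used 5% DMSO with 20% Cavitron and the oral leg 5% DMSO with 6% Cavitron. Oral doses were 2 mg/kg, or 2.1 mg/kg where stated. The i.v. dose was 1 mg/kg. Clearance is plasma clearance.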
# [5] = Volume of distribution at steady state in Sprague-Dawley rat at 2 mg/kg, po or 1 mg/kg, iv; type: ADME, organism-based; conditions: in vivo, read-out: Vdss; method in brief: as §2
# [6] = AUC in Sprague-Dawley rat at 2 mg/kg, po; type: ADME, organism-based; conditions: in vivo; method in brief: as §2
# [7] = Half life in Beagle dog at 2.03 mg/kg, po or 1.11 mg/kg, iv; type: ADME, organism-based, Canis lupus familiaris; conditions: in vivo; method in brief: as §1
# [8] = Plasma clearance in Beagle dog at 2.03 mg/kg, po or 1.11 mg/kg, iv; type: ADME, organism-based, Canis lupus familiaris; method in brief: as §1
# [9] = Oral bioavailability in Beagle dog at 2.03 mg/kg; type: ADME, organism-based, Canis lupus familiaris; conditions: in vivo; method in brief: as §1
# [10] = biological target: T1, Inhibitor of nuclear factor kappa-B kinase subunit beta; assay: Inhibition of IKKbeta in human CD14-positive monocytes assessed as reduction in LPS-stimulated TNFalpha secretion preincubated for 30 mins followed by LPS stimulation and measured after 24 hrs by Alpha screen assay; type: cell-based
# [11] = Volume of distribution at steady state in Beagle dog at 2.03 mg/kg, po or 1.11 mg/kg, iv; type: ADME, organism-based, Canis lupus familiaris; conditions: in vivo, read-out: Vdss; method in brief: as §1
# [12] = Kinetic aqueous solubility of the compound by UV-HPLC analysis; type: physicochemical; conditions: buffer; read-out: Kinetic_solubility
# Rattus norvegicus [13] = assay: Anti-inflammatory activity in LPS-induced Lewis rat inflammation model assessed as inhibition of LPS-induced TNFalpha secretion in blood administered orally 30 mins prior to LPS challenge and measured after 2 hrs by ELISA; type: functional; conditions: po
# [14] = Plasma clearance in Sprague-Dawley rat at 2 mg/kg, po or 1 mg/kg, iv; type: ADME, organism-based; method in brief: as §2
# [15] = Oral bioavailability in Sprague-Dawley rat at 2 mg/kg; type: ADME, organism-based; conditions: in vivo; method in brief: as §2
# Rattus norvegicus [16] = assay: (§3) Antiinflammatory activity in LPS-induced rat neutrophilia model assessed as inhibition of LPS-induced increase in neutrophils in bronchoalveolar lavage at 100 umol/kg, po administered 30 mins prior to 20 mins nebulized LPS challenge and measured after 4 hrs by diff quick staining based hemocytometric method relative to control; type: functional
# Rattus norvegicus [17] = assay: as §3, with “50” for “100”; type: functional
compound,measurement,setting,value
NC(=O)c1cc(-c2ccccc2)cc2c([C@@H]3C[C@H]4CC[C@@H](C3)S4(=O)=O)c[nH]c12,IC50,[1],0.0794 µM
CN1C(=O)CCC1c1c[nH]c2c(C(N)=O)cc(-c3ccccc3)cc12 (configuration not stated),IC50,[1],0.501 µM
NC(=O)c1cc(-c2ccccc2)cc2c(C3CCS(=O)(=O)CC3)c[nH]c12,Papp,[2],277 nm/s
same,AUC,[3],0.753 µg·h/mL
same,ED50,Canis familiaris,2.9 µmol/kg
same,half-life,[4],1.58 h
same,Vd,[5],2.8 L/kg
same,AUC,[6],0.904 µg·h/mL
same,half-life,[7],0.949 h
same,clearance,[8],1.42 L/h/kg
same,bioavailability,[9],52.6%
same,IC50,[10],0.08 µM
same,Vd,[11],1.54 L/kg
same,solubility kinetic,[12],130 µM
same,ED50,Rattus norvegicus [13],7.6 µmol/kg
same,clearance,[14],2.1 L/h/kg
same,IC50,[1],0.01 µM
same,bioavailability,[15],97%
NC(=O)c1cc(-c2ccccc2)cc2c(C3CCCS(=O)(=O)C3)c[nH]c12 (configuration not stated),IC50,[1],0.158 µM
NCCS(=O)(=O)N1CCC(c2c[nH]c3c(C(N)=O)cc(-c4ccccc4)cc23)CC1,Papp,[2],3 nm/s
same,half-life,[4],4.43 h
same,Vd,[5],3 L/kg
same,AUC,[6],0.048 µg·h/mL
same,IC50,[10],0.14 µM
same,solubility kinetic,[12],33 µM
same,clearance,[14],0.84 L/h/kg
same,IC50,[1],0.00794 µM
same,bioavailability,[15],3%
CC1(C)CC(c2c[nH]c3c(C(N)=O)cc(-c4ccccc4)cc23)NC1=O (configuration not stated),IC50,[1],0.02 µM
CS(=O)(=O)CCc1c[nH]c2c(C(N)=O)cc(-c3ccccc3)cc12,IC50,[1],0.0631 µM
NC(=O)c1cc(-c2ccccc2)cc2c(C3CCN(S(=O)(=O)CCCN4CCCCC4)CC3)c[nH]c12,Papp,[2],240 nm/s
same,solubility kinetic,[12],162 µM
same,IC50,[1],0.00794 µM
NC(=O)c1cc(-c2ccccc2)cc2c(C3CCC(=O)CC3)c[nH]c12,IC50,[1],0.501 µM
NC(=O)c1cc(-c2ccccc2)cc2c([C@H]3C[C@H]4CC[C@@H](C3)S4(=O)=O)c[nH]c12,IC50,[1],0.0398 µM
CCS(=O)(=O)N1CCC(c2c[nH]c3c(C(N)=O)cc(-c4ccccc4)cc23)CC1,Papp,[2],250 nm/s
same,half-life,[4],1.15 h
same,Vd,[5],1 L/kg
same,AUC,[6],1.22 µg·h/mL
same,IC50,[10],0.19 µM
same,inhibition in vivo at 100 µmol/kg,Rattus norvegicus [16],30%
same,clearance,[14],0.96 L/h/kg
same,bioavailability,[15],58%
NC(=O)c1cc(-c2ccccc2)cc2c(C3CCN(S(=O)(=O)CCCN4CCOCC4)CC3)c[nH]c12,Papp,[2],318 nm/s
same,half-life,[4],1.18 h
same,Vd,[5],0.43 L/kg
same,inhibition in vivo at 50 µmol/kg,Rattus norvegicus [17],30%
same,AUC,[6],2.03 µg·h/mL
same,IC50,[10],0.2 µM
same,solubility kinetic,[12],36 µM
same,clearance,[14],0.534 L/h/kg
same,IC50,[1],0.0316 µM
same,bioavailability,[15],53%
CC1(C)CC(=O)NC1c1c[nH]c2c(C(N)=O)cc(-c3ccccc3)cc12 (configuration not stated),IC50,[1],0.2 µM
NC(=O)c1cc(-c2ccccc2)cc2c(C3CCN(S(=O)(=O)CCCN4CCCCCC4)CC3)c[nH]c12,Papp,[2],290 nm/s
same,solubility kinetic,[12],93 µM
same,IC50,[1],0.00631 µM
